# Assay outcomes from PubChem.
# This is a sample that favours compounds with a hit; in the whole collection about 4.2% have one here.
# CTSL1 counter – cathepsin L1 inhibition, PFM18AAP counter-screen. recombinant F. hepatica cathepsin L1, Z-Leu-Arg-MCA fluorescence. AID 1906. 300,000 compounds, 0.49% hits. inhibition, % at 5.96 µM;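 active = inhibition above the mean of all tested compounds plus 3 SD, set per screening campaign, cut at about 17% in these data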;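 also: 0% = plate median of test compound wells and 100% = 1 µM Z-Phe-Ala-diazomethylketone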
# FXN GAA850 act – increases GAA850 frataxin promoter reporter activity. HEK293 lucGAA850 FXN promoter luciferase reporter, 24 h; percent of 10 µM SAHA response. activation, % at 6 µM. 360,000 compounds, 0.56% hits;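 active = activation above the average of all compounds screened plus 3 SD, cutoff fixed separately per campaign, cut at about 7.5% in these data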;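 also: 0% = DMSO wells and 100% = 10 µM SAHA wells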
# M18AAP inhibitor – blocks P. falciparum M18 aspartyl aminopeptidase; recombinant PfM18AAP, H-Glu-NHMec fluorogenic cleavage; inhibition, % at 7.35 µM; 290,000 compounds, 1.2% hits;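 active = inhibition above the campaign mean inhibition over all tested compounds plus 3 SD, cut at about 28% in these data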;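 also: 0% = plate median of test compound wells and 100% = 2 mM ZnCl2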
# AHR activator – activators of human aryl hydrocarbon receptor. P35869. AHR-responsive luciferase reporter cells, luminescence. activation, % at 5 µM. 320,000 compounds, 2.5% hits. AID 2796; in the data active = activation above about 47%;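 also: 0% = vehicle wells and 100% = reference agonist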
# Target sequence (P35869 whole entry, looked up): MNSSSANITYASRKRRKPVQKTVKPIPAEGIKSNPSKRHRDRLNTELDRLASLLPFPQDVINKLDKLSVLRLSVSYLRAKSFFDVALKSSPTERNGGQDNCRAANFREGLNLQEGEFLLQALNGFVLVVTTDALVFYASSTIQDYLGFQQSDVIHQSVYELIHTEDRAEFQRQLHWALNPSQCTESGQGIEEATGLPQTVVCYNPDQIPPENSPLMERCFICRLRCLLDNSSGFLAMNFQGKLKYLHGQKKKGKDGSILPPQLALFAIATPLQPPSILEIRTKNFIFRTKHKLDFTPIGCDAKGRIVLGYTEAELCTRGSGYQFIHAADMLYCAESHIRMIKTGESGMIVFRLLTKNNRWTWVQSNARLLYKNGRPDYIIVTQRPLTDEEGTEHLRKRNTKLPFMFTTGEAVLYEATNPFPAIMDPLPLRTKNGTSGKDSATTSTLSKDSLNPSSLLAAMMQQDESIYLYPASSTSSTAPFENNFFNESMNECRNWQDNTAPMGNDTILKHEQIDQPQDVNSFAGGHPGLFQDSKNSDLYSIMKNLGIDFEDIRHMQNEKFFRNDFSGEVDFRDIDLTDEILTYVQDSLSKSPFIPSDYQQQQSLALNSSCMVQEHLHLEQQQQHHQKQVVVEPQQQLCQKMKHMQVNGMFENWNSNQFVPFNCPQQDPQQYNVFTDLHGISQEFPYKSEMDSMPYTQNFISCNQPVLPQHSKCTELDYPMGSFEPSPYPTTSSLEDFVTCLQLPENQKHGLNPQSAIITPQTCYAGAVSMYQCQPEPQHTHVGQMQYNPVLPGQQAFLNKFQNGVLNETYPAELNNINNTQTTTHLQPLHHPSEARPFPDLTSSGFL
# SENP1 FRET inh – SENP1 (human) catalytic domain inhibition. inhibition, % at 10 µM. 360,000 compounds, 0.21% hits. recombinant SENP1 catalytic domain, CyPet-SUMO1-YPet FRET cleavage;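 active = inhibition at least 30% at 10 µM, raw YFP signal under a set limit, fluorescence ratio 0.5 to 1.5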;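 also: 0% = enzyme with DMSO and 100% = no enzyme wells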
#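 Test system: human SENP1 catalytic domain; medium: Tris pH 8 buffer plus EDTA, NaCl, BME, BSA, NP40, catalase; incubation: 50 min reaction at room temperature; technique: FRET, CFP and YFP emission; controls: no-enzyme low control and enzyme-plus-DMSO high control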
# HDAC3 inhib – blocks human histone deacetylase 3; O15379; recombinant HDAC3, fluorogenic peptide/trypsin coupled, fluorescence; inhibition, % at 8.3 µM; 320,000 compounds, 0.15% hits; AID 2718; in the data active = inhibition above about 26%, passing the limit was not always enough
# Starred values were filed as active, the others as inactive; . = no result given.
SMILES,CTSL1 counter,FXN GAA850 act,M18AAP inhibitor,AHR activator,SENP1 FRET inh,HDAC3 inhib
O=C(COC(=O)/C=C/c1ccc(OC(F)F)cc1)Nc1cccc(S(=O)(=O)N2CCOCC2)c1,.,-2,.,0,2,11
O=C(Nc1ccc(F)cc1)N1CCCCCC1,-2,2,1,3,-1,-4
Nc1nncn1C(=O)c1c(Cl)cccc1Cl,1,0,-1,-4,3,-3
O=C(O)c1cc(-c2ccc3c(c2)OCO3)nc2ccccc12,1,-2,1,6,1,-7
COc1ccc(Nc2ncnc3ccc([N+](=O)[O-])cc23)c(OC)c1,3,-1,1,21,2,-4
O=C(CCl)NN=C(c1ccccc1)c1ccccc1,37*,-2,11,-1,3,2
CCCC[C@H]1C2=C3[C@@H](CC(C(=O)OC)=C[C@@H](C(=O)OC)[C@H]3C(C)(C)C2=O)n2c(=O)n(-c3ccccc3)c(=O)n21,1,2,.,2,-1,11
O=C(NCCNC(=O)c1ccccc1O)c1ccccc1O,-1,-1,-1,0,-1,-2
CN(C)/C=C(\C#N)c1nc2ccccc2[nH]1,3,-2,4,4,-26,8
CC(=O)NC(c1ccc(F)c(F)c1)c1nc(-c2cnc3ccccc3c2)cs1 (stereo unspecified),.,1,.,.,0,.
Cc1ccc(CN2CC(N3CCCCC3)CS2(=O)=O)cc1 (stereo unspecified),.,.,.,.,4,.
Cc1ccc(NC(=S)N2CCC(c3ccc(C)cc3)C2)cc1 (stereo unspecified),54*,5,39*,3,3,7
COc1ccc(S(=O)(=O)NNC(=S)NCCc2ccccc2)c(OC)c1,2,0,-49,0,2,0
COc1ccc(N(C(C)=O)c2nc(C)cc(C)c2C#N)c(OC)c1,1,1,2,78*,1,-2
CCC(C)(C)C(=O)O[C@H]1C[C@@H](C)C=C2C=C[C@H](C)[C@H](CC[C@@H]3C[C@@H](O)CC(=O)O3)[C@H]21,1,2,7,-2,-4,8
Cc1csc2nc(O)c(C(=O)NC3CCCCC3)c(=O)n12,-2,0,.,5,-1,-3
O=C(c1ccccc1)n1ccn(-c2ccccc2)c1=S,0,-1,6,51*,4,-5
O=[N+]([O-])c1nn(-c2ccc(Cl)cc2)n(O)c1=NCc1ccncc1,18*,3,-10,13,-2,1
Cc1ccc(/C=N\NC(=O)c2csnn2)cc1,1,3,11,49*,-27,5
Cc1cccc(NC(=O)CNC(=O)c2ccc3c(c2)OCO3)n1,-1,1,.,50*,1,4
COc1cc(C(=O)Nc2c(C)cc(C)cc2C)c([N+](=O)[O-])cc1OC,22*,1,3,9,0,4
FC(F)(F)c1cccc(NC(=S)Nc2cccc(NC(=S)Nc3cccc(C(F)(F)F)c3)n2)c1,0,7,2,66*,7,13
Clc1cccc(-c2sc(Nc3ccccc3)n[n+]2-c2ccccc2)c1Cl,-2,-1,11,5,2,9
COC(=O)c1c(N)[nH]c(C(=O)c2ccccc2)c1-c1ccc(Br)cc1,.,.,.,.,1,.
O=C1C(Cl)=C(NCCN2CCCCC2)C(=O)c2ccccc21,54*,-5,3,17,1,9
SMILES,CTSL1 counter,FXN GAA850 act,M18AAP inhibitor,AHR activator,SENP1 FRET inh,HDAC3 inhib
CCCc1ccc(OCc2ccc(C(=O)N/N=C/c3cccnc3)o2)cc1,.,6,-11,.,3,7
O=C(O)CSCC(=O)N1N=C2/C(=C/c3ccccc3)CCCC2C1c1ccccc1 (stereo unspecified),5,-1,4,49*,3,7
COc1ccc([N+](=O)[O-])cc1CN1CCN(c2ncc(Cc3ccccc3)cn2)CC1,.,.,.,.,3,.
CCOc1ccc(/C=C2\SC(=S)N(N3C(=O)C4CC4C3=O)C2=O)cc1 (stereo unspecified),0,3,31*,0,-14,-2
CCN(CC)c1ccc(NC(=O)c2ccc(NC(=O)C3CCCO3)cc2)c(C)c1 (stereo unspecified),-1,-1,31*,-2,-1,6
CCCS(=O)(=O)n1nc(-c2ccc(Br)cc2)cc1N,3,3,0,58*,2,2
COc1ccc(C)cc1NC(=O)c1cc2ccccc2o1,33*,5,5,11,3,3
COc1ccc(C(=O)NC2=Nc3ccccc3N=C(C)C2c2ccccc2)cc1 (stereo unspecified),2,5,-10,5,2,77*
CCCc1nnc(NS(=O)(=O)c2ccc(C)cc2)o1,.,1,.,.,0,.
CCOC(=O)N1CCN(C2=C(NS(=O)(=O)c3ccc(C)cc3)C(=O)c3ccccc3C2=O)CC1,6,-2,31*,-1,4,3
O=[N+]([O-])c1ccc2nc(SCc3cn4cc(Cl)ccc4n3)[nH]c2c1,-2,1,1,78*,2,11
CCN(c1ccccc1)S(=O)(=O)c1ccc(Cl)c(NC(=O)COC(=O)c2cc(O)c3ccccc3c2O)c1,4,.,-2,123*,.,.
COc1ccc(OC)c(NC(=O)Nc2nnc([C@H]3C[C@H](O)[C@@H](CO)O3)s2)c1,.,1,.,.,0,.
CCc1ccccc1NC(=O)c1cc2sccc2n1C,1,3,3,64*,1,-11
Nc1ccccc1Sc1ccc(C(=O)c2ccccc2C(=O)O)cc1[N+](=O)[O-],3,-1,30*,2,12,0
CCOc1ccc(N=C2NC(=O)S/C2=C\c2ccc(N(C)C)cc2)cc1,1,1,-3,62*,-25,-3
CCOc1ccccc1NC(=O)c1ccc2c(c1)C(=O)N(CC(C)C)C2=O,-1,0,-2,50*,-1,-7
Cc1ccc(NC(=O)c2ccc3c(c2)OCO3)cc1Cl,-3,4,-14,13,0,3
O=C(N/N=C/c1cccs1)c1cc(-c2cccc3ccccc23)n[nH]1,-3,1,-15,48*,2,6
O=C(Nc1ccc2c(c1)OCCO2)c1cccs1,0,5,-5,1,0,0
S=C(N/N=C/c1cccc2ccccc12)Nc1cccc(Cl)c1,-2,1,6,48*,-4,-7
COc1ccccc1NC(=O)c1nc(S(=O)(=O)Cc2ccccc2)ncc1Cl,-1,5,-76,60*,-1,4
Cn1nc(C(C)(C)C)cc1C(=O)N1CCCCC1c1cc(C(=O)N2CCOCC2)no1 (stereo unspecified),.,-2,.,.,0,.
COCn1c(-c2ccc(OC)cc2)nc2ccccc21,3,1,3,55*,1,-12
CC(C)C[C@H](NC(=O)c1nc[nH]c1C(=O)NC1CCN(C(=O)OC(C)(C)C)CC1)C(=O)OCc1ccccc1,5,-1,-10,5,-2,44*
COc1cccc(CN2CCNC(=O)C2CC(=O)NCCN2CCCCC2=O)c1 (stereo unspecified),-2,3,11,-3,-2,.
NC1=NC2(CCCCC2)N=C(Nc2ccc(F)cc2F)N1,-5,-1,-3,0,0,-4
O=C(O)/C=C/C(=O)c1c(-c2ccccc2)[nH]c2ccccc12,58*,-2,-24,2,0,3
